Measurements as given in ChEMBL document CHEMBL1138288, “2-phenylimidazopyridines, a new series of Golgi compounds with potent antiviral activity” (J Med Chem, 2007).
The source made the active and inactive calls. No cut-off for these calls is given here.

Assays:
[1] = Inhibition of IgE production in antigen-sensitized BALB/c mouse spleen cells; assay type: functional, tissue-based
Human alphaherpesvirus 2 [2] = test: Antiviral activity against HSV2-infected Vero cells; assay type: functional, organism-based
Vaccinia virus = test: Antiviral activity against Vaccinia virus-infected Vero cells; assay type: functional, organism-based, Orthopoxvirus vaccinia
[3] = system: Vesicular stomatitis virus; test: Antiviral activity against VSV-infected Vero cells; assay type: functional, organism-based
[4] = system: California encephalitis virus; test: Antiviral activity against California encephalitis virus-infected Vero cells; assay type: functional, cell-based
San Angelo virus = test: Antiviral activity against San Angelo virus-infected Vero cells; assay type: functional, organism-based
Simian virus 40 = test: Antiviral activity against SV40-infected Vero cells; assay type: functional, organism-based; conditions: Betapolyomavirus macacae
Outline: (§1)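 Cells were seeded at about 50 000/well and infected 24 h later at MOI 0.1 or less, with drug added alongside. Once infectivity was evident, cells were washed and stained with methylene blue/carbol fuchsin in methanol for 10 min at room temperature.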

Murine hepatitis virus = test: Antiviral activity against mouse hepatitis virus-infected NCTC clone-1469 cells; assay type: functional, organism-based; outline: as §1
Modoc virus = test: Antiviral activity against Modoc virus-infected HeLa-H1 cells; assay type: functional, organism-based
Enterovirus = test: Antiviral activity against Rhinovirus-infected HeLa-H1 cells; assay type: functional, organism-based
Human alphaherpesvirus 2 [5] = test: Antiviral activity against HSV2 MS-infected IAF/HA-HO guinea pig assessed as suppression of vesicle formation at 2% applied topically four times a day for 3 days; assay type: functional, organism-based
Outline: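 Six hairless guinea pigs were each inoculated at three back sites with HSV-2 MS strain. Sites received drug at 2% in vehicle, vehicle alone, or nothing, rotated between sites so each animal was its own control. Vehicle was 38% Gelucire 44/14, 38% PEG 400, 10% Tween 80 and 10% N-methylpyrrolidinone. Dosing was topical, four times daily at about 2.5 h intervals. Vesicle formation was assessed on day 4 after inoculation.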

[6] = Selectivity ratio, IC50 HSV2-infected Vero cells to IC50 for inhibition of IgE production in antigen-sensitized BALB/c mouse spleen cells; assay type: functional
[7] = Selectivity ratio, IC50 for vaccinia virus-infected Vero cells to IC50 for inhibition of IgE production in antigen-sensitized BALB/c mouse spleen cells; assay type: functional
[8] = California encephalitis virus, Vero

Compound	IC50 ([1]; Mus musculus, BALB/c, Spleen) [nM]	IC50 (Human alphaherpesvirus 2 [2]; Human alphaherpesvirus 2, Vero) [nM]	IC50 (Vaccinia virus; Orthopoxvirus vaccinia, Vero) [nM]	IC50 [3] [nM]	IC50 [4, 8] [nM]	IC50 (San Angelo virus; San Angelo virus, Vero) [nM]	IC50 (Simian virus 40) [nM]	IC50 (Murine hepatitis virus; Murine coronavirus) [nM]	IC50 (Modoc virus) [nM]	IC50 (Enterovirus; Enterovirus, HeLa H1) [nM]	Activity (Human alphaherpesvirus 2 [5])	IC50 [1] [nM]	IC50 (Human alphaherpesvirus 2 [2]; vero) [nM]	IC50 (Vaccinia virus; vero) [nM]	IC50 ([4]; vero) [nM]	IC50 (San Angelo virus; vero) [nM]	IC50 (Enterovirus; hela-h1) [nM]	IC50 (Murine hepatitis virus) [nM]	Ratio IC50 [6]	Ratio IC50 [7]
O=C(Nc1ccccn1)c1cc2nc(-c3ccc(NC(=O)C45CC6CC(CC(C6)C4)C5)cc3)[nH]c2cn1	120	600	1500	> 2000	40	40	> 2000	50	600	200										
O=C(Nc1ccc(-c2nc3cc(NC(=O)C4CCCCC4)ccc3[nH]2)cc1)C1CCCCC1	5	170	200	1000	200	200	1000	20	50	160										
CC(=O)OC1CCC(C(=O)Nc2ccc(-c3nc4cc(NC(=O)C5CCC(OC(C)=O)CC5)ccc4[nH]3)cc2)CC1 (centres undefined)	1000	> 2000	> 2000	1000	> 2000	> 2000	1500	> 600	> 600	> 2000										
O=C(Nc1ccc(-c2nc3cc(NC(=O)C45CC6CC(CC(C6)C4)C5)ncc3[nH]2)cc1)C12CC3CC(CC(C3)C1)C2	1	5	10	> 2000	6	6	> 2000	8	20	10	Active									
O=C(Nc1cc2nc(-c3ccc(NC(=O)C45CC6CC(CC(C6)C4)C5)cc3)[nH]c2cn1)c1ccccn1	10	75	500	1000	60	60	> 2000	60	60	60										
O=C(Nc1ccc(-c2nc3cc(C(=O)NC45CC6CC(C4)C(=O)C(C6)C5)ncc3[nH]2)cc1)c1ccc(Cl)cc1	0.15	40	40	1000	200	135	> 2000	100	> 600	20										
O=C(Nc1ccccn1)c1ccc2[nH]c(-c3ccc(NC(=O)C45CC6CC(CC(C6)C4)C5)cc3)nc2c1 (stereo in doubt; 1h)				> 2000			> 2000	20	60			4	30	40	60	20	20			
O=C(Nc1ccccn1)c1ccc2[nH]c(-c3ccc(NC(=O)C45CC6CC(CC(C6)C4)C5)cc3F)nc2c1	10	150	600	> 2000	200	200	> 2000	60	60	400										
O=C(Nc1ccccn1)c1ccc2[nH]c(-c3ccc(NC(=O)C45CC6CC(CC(C6)C4)C5)cc3)nc2c1 (stereo in doubt; 1d)												12	300	300	200	200	200	30	25	25
CC(=O)OC1C2CC3CC1CC(C(=O)Nc1ccc(-c4nc5cc(C(=O)Nc6ccccn6)ccc5[nH]4)cc1)(C3)C2 (centres undefined)	10	1000	1500	> 2000	130	60	> 2000	> 600	200	200									>100	>100
O=C(Nc1ccc(-c2nc3cc(NC(=O)C45CC6CC(CC(C6)C4)C5)ccc3[nH]2)cc1)C12CC3CC(CC(C3)C1)C2	1	20	400	> 2000	30	60	1200	12	20	60										
O=C(Nc1ccc(-c2nc3cc(NC(=O)C4CCCCC4)ccc3[nH]2)cc1)c1ccc(Cl)c(Cl)c1	3	60	600	> 2000	200	60	> 2000	20	20	200										
O=C(Nc1ccc(-c2nc3cc(C(=O)NC45CC6CC(CC(C6)C4)C5)ncc3[nH]2)cc1)c1ccc(Cl)cc1	3	20	40	> 2000	60	20	> 2000	60	20	400										
O=C(Nc1ccc(-c2nc3cc(NC(=O)C4CCCCC4)ncc3[nH]2)cc1)C1CCCCC1	1.5	20	60	> 2000	60	20	> 2000	15	6	60										
O=C1C2CC3CC1CC(C(=O)Nc1ccc(-c4nc5cc(NC(=O)C67CC8CC(CC(C8)C6)C7)ncc5[nH]4)cc1)(C3)C2	4	250	400	> 2000	200	200	> 2000	200	> 600	> 2000										
O=C(Nc1ccc(-c2nc3cc(NC(=O)C45CC6CC(CC(C6)C4)C5)ncc3[nH]2)cc1)C12CC3CC(C1)C(O)C(C3)C2 (centres undefined)	1	60	120	1000	200	60	> 2000	20	20	10										
O=C(NC12CC3CC(CC(C3)C1)C2)c1cc2nc(-c3ccc(NC(=O)C45CC6CC(CC(C6)C4)C5)cc3)[nH]c2cn1	10	30	140	> 2000	60	60	> 2000	20	100	40										
O=C1C2CC3CC1CC(C(=O)Nc1ccc(-c4nc5cc(NC(=O)C67CC8CC(C6)C(=O)C(C8)C7)ncc5[nH]4)cc1)(C3)C2	45	> 2000	> 2000	> 2000	200	200	1000	> 600	> 600	> 2000										
O=C(Nc1ccc(-c2nc3cc(C(=O)NC45CC6CC(CC(C6)C4)C5)ccc3[nH]2)cc1)c1ccc(Cl)c(Cl)c1	1	20	20	> 2000	20	6	> 2000	8	6	20										
O=C(NC12CC3CC(CC(C3)C1)C2)c1ccc2[nH]c(-c3ccc(NC(=O)C45CC6CC(CC(C6)C4)C5)cc3)nc2c1	5	40	600	> 2000	60	20	> 2000	20	60	20										
O=C(Nc1ccccn1)c1ccc2[nH]c(-c3ccc(NC(=O)[C@]45CC6CC(C4)[C@@H](O)C(C6)C5)cc3)nc2c1	10	1500	1800	> 2000	60	135	> 2000	100	400	200									150	150
O=C(NC12CC3CC(C1)C(=O)C(C3)C2)c1cc2nc(-c3ccc(NC(=O)C45CC6CC(CC(O)(C6)C4)C5)cc3)[nH]c2cn1	140	> 2000	> 2000	> 2000	200	200	> 2000	> 600	> 600	100										
O=C(Nc1ccc(-c2nc3cc(NC(=O)C45CC6CC(C4)C(O)C(C6)C5)ncc3[nH]2)cc1)C12CC3CC(CC(C3)C1)C2 (centres undefined)	0.15	90	400	> 2000	60	60	1000	200	20	20										
